# From ChEMBL document CHEMBL1121854, “New antiarrhythmic agents. 5. alpha-Aminoaceto-2,6-xylidides with functionalized amide alkyl substituents” (J Med Chem, 1981)
# Tests used:
# [1] = system: Mus musculus; assay: Antiarrhythmic activity against arrhythmogenic effects of chloroform in mice after sc administration; assay type: functional; conditions: Heart
# Outline: (§1)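 At 20 min they were exposed to chloroform until respiratory arrest, then given a thoracotomy. Leads I and II plus an epicardial ECG were recorded for 30–40 s. Tachycardia was defined as ≥5 s with a ventricular rate >520 beats/min; absence meant protection.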
# [2] = system: Mus musculus; assay: Acute CNS toxicity against arrhythmogenic effects of chloroform in mice after sc administration; assay type: functional; conditions: Central nervous system
# [3] = Therapeutic index is defined as the ratio of ED50(ataxia)/ED50(protection); conditions: read-out: Therapeutic index
# Outline: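 Ratio of ED50 for ataxia to ED50 for protection against chloroform-induced ventricular tachycardia in mice. Both ED50 values were derived by Berkson's logit chi-square method from percent responders across dose groups.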
# [4] = system: Mus musculus; assay: Antiarrhythmic activity against arrhythmogenic effects of chloroform in mice after sc administration.; assay type: functional; conditions: Heart; outline: as §1
# [5] = system: Mus musculus; assay: Acute CNS toxicity against arrhythmogenic effects of chloroform in mice after sc administration.; assay type: functional; conditions: Central nervous system
# [6] = system: Ovis aries; assay: Duration of spinal anesthesia at the digits of the hind limbs was measured in sheep at dose.40(mg/kg); assay type: functional, Hindlimb
# Outline: (§2)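 Sterile solutions held 20 mg/mL base (2%) and 50 mg/mL glucose, made from the salts and adjusted to pH 6.1–6.5 with dilute NaOH. 2 mL was injected intrathecally in sheep. Onset of block was recorded at the anal region and hind-limb digits. Duration of pain block at both sites and of loss of weight support was noted. 5% glucose served as vehicle control.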
# [7] = system: Ovis aries; assay: Onset of spinal anesthesia at the anal region was measured in sheep at dose 40(mg/kg); assay type: functional; outline: as §2
# [8] = system: Ovis aries; assay: Onset of spinal anesthesia at the digits of the hind limbs was measured in sheep at dose 40(mg/kg); assay type: functional, Hindlimb; outline: as §2
# [9] = system: Ovis aries; assay: Duration of spinal anesthesia at the weight support was measured in sheep at dose.40(mg/kg); assay type: functional; outline: as §2
# [10] = system: Ovis aries; assay: Duration of spinal anesthesia at the anal region was measured in sheep at dose.40(mg/kg); assay type: functional; outline: as §2
# [11] = system: Ovis aries; assay: Duration of spinal anesthesia at the digits of the hind limbs was measured in sheep at dose 40(mg/kg); assay type: functional, Hindlimb; outline: as §2
# [12] = system: Ovis aries; assay: Duration of spinal anesthesia at the anal region was measured in sheep at dose 40(mg/kg); assay type: functional; outline: as §2
# [13] = system: Ovis aries; assay: Duration of spinal anesthesia at the weight support was measured in sheep at dose 40(mg/kg); assay type: functional; outline: as §2
# [14] = system: Ovis aries; assay: Duration of spinal anesthesia at the anal region was measured in sheep at dose. 40 mg/kg; 50-300; assay type: functional; outline: as §2
# [15] = system: Ovis aries; assay: Duration of spinal anesthesia at the digits of the hind limbs was measured in sheep at dose. 40 mg/kg; 0-140; assay type: functional, Hindlimb; outline: as §2
# [16] = system: Ovis aries; assay: Onset of spinal anesthesia at the anal region was measured in sheep at dose 40(mg/kg); 5-50; assay type: functional; outline: as §2
# [17] = system: Ovis aries; assay: Duration of spinal anesthesia at the weight support was measured in sheep at dose. 40 mg/kg; 0-165; assay type: functional; outline: as §2
# [18] = system: Ovis aries; assay: Onset of spinal anesthesia at the digits of the hind limbs was measured in sheep at dose 40 (mg/kg); 5-50
# [19] = system: Ovis aries; assay: Onset of spinal anesthesia at the digits of the hind limbs was measured in sheep at dose 30(mg/kg); assay type: functional, Hindlimb
# [20] = system: Ovis aries; assay: Onset of spinal anesthesia at the anal region was measured in sheep at dose 30(mg/kg); assay type: functional
# [21] = system: Ovis aries; assay: Duration of spinal anesthesia at the weight support was measured in sheep at dose 10(mg/kg); assay type: functional
# [22] = system: Ovis aries; assay: Onset of spinal anesthesia at the digits of the hind limbs was measured in sheep at dose 10 (mg/kg); assay type: functional, Hindlimb
# [23] = system: Ovis aries; assay: Duration of spinal anesthesia at the anal region was measured in sheep at dose 10(mg/kg); assay type: functional
# [24] = system: Ovis aries; assay: Onset of spinal anesthesia at the anal region was measured in sheep at dose 10(mg/kg); assay type: functional
# [25] = system: Ovis aries; assay: Duration of spinal anesthesia at the digits of the hind limbs was measured in sheep at dose 10(mg/kg); assay type: functional, Hindlimb
compound,measurement,setting,value
Cc1cccc(C)c1NC(=O)CN [GLYCINEXYLIDIDE],ED50,[1],840 µmol/kg
same,ED50,[2],620 µmol/kg
same,selectivity ratio,[3],0.7
Cc1cccc(C)c1NC(=O)C(C)N (centres undefined) [TOCAINIDE],ED50,[1],550 µmol/kg
same,ED50,[2],760 µmol/kg
same,selectivity ratio,[3],1.4
Cc1cccc(C)c1N(CCO)C(=O)CN,ED50,[1],1260 µmol/kg
same,ED50,[2],1080 µmol/kg
same,selectivity ratio,[3],0.9
Cc1cccc(C)c1N(CCN)C(=O)CN,ED50,[4],390 µmol/kg
same,ED50,[5],1050 µmol/kg
same,selectivity ratio,[3],2.7
CCN(CC)CC(=O)N(CCN)c1c(C)cccc1C,Duration of block,[6],132 min
same,Onset of block,[7],5 min
same,Onset of block,[8],15 min
same,ED50,[4],120 µmol/kg
same,Duration of block,[9],195 min
same,Duration of block,[10],270 min
same,ED50,[5],560 µmol/kg
same,selectivity ratio,[3],4.7
OC[C@H]1OC(O)[C@H](O)[C@@H](O)[C@@H]1O (some centres undefined) [DEXTROSE],Duration of block,[11],0 min
same,Duration of block,[12],0 min
same,Duration of block,[13],0 min
CCN(CC)CC(=O)N(CCO)c1c(C)cccc1C,ED50,[4],180 µmol/kg
same,ED50,[5],490 µmol/kg
same,selectivity ratio,[3],2.7
CCN(CC)CCN(C(=O)CN)c1c(C)cccc1C,Duration of block,[14],50 min
same,ED50,[4],690 µmol/kg
same,Duration of block,[15],0 min
same,Onset of block,[16],19 min
same,Duration of block,[17],0 min
same,ED50,[5],1130 µmol/kg
same,selectivity ratio,[3],1.6
same,Onset of block,[18],19 min
CCN(CC)CCN(C(=O)CN1C(=O)c2ccccc2C1=O)c1c(C)cccc1C,ED50,[1],10 µmol/kg
same,ED50,[2],10 µmol/kg
same,selectivity ratio,[3],1
CCN(CC)CC(=O)Nc1c(C)cccc1C [LIDOCAINE],ED50,[1],210 µmol/kg
same,Onset of block,[19],1.4 min
same,Onset of block,[20],1 min
same,ED50,[2],180 µmol/kg
CCOCCN(C(=O)CN)c1c(C)cccc1C,ED50,[4],190 µmol/kg
same,ED50,[5],170 µmol/kg
same,selectivity ratio,[3],0.9
CCOCCN(C(=O)CN(CC)CC)c1c(C)cccc1C,ED50,[4],60 µmol/kg
same,ED50,[5],80 µmol/kg
same,selectivity ratio,[3],1.3
CCN(CC)CC(=O)N(CC)c1c(C)cccc1C,ED50,[4],140 µmol/kg
same,ED50,[5],210 µmol/kg
same,selectivity ratio,[3],1.5
CCN(CC)CCN(C(=O)CN(CC)CC)c1c(C)cccc1C,Duration of block,[6],0 min
same,ED50,[1],460 µmol/kg
same,Duration of block,[9],0 min
same,Duration of block,[10],0 min
same,ED50,[2],600 µmol/kg
same,selectivity ratio,[3],1.3
CCCCNc1ccc(C(=O)OCCN(C)C)cc1 [TETRACAINE],Duration of block,[21],458 min
same,Onset of block,[22],1.2 min
same,Duration of block,[23],302 min
same,Onset of block,[24],1.13 min
same,Duration of block,[25],285 min
CCCN(C(=O)CN(CC)CC)c1c(C)cccc1C,ED50,[4],170 µmol/kg
same,ED50,[5],150 µmol/kg
same,selectivity ratio,[3],0.9
